The source made the active and inactive calls. The rule behind the calls is not given here.
Key:
[1] = biological target: Sodium channel protein type 9 subunit alpha (Mus musculus, UniProt Q62205); experiment: Inhibition of mouse NaV1.7 by whole cell voltage clamp method
Procedure, shortened: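 PatchXpress electrophysiology was run with a protocol giving about 20% channel inactivation. At least four concentrations at half-log spacing were applied one at a time, with washout, current recovery and holding voltage reset between each. Data were pooled from at least 10 cells, with 2–3 points per concentration, and fitted with a 4-parameter Hill curve to give one IC50.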

[2] = biological target: Histamine H2 receptor (Homo sapiens) (UniProt P25021); experiment: Displacement of [125I]APT from human recombinant histamine H2 receptor expressed in CHO cells at 10 uM by radioligand displacement assay; assay type: cell-based
Plasma [3] = experiment: Plasma concentration in Sprague-Dawley rat model of formalin-induced nociception behavior at 10 mg/kg, po; assay type: ADME, organism-based; details: in vivo
Procedure, shortened: (§1)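 Sprague Dawley rats got 10, 30 or 100 mg/kg PO in 30% (w/v) hydroxypropyl β-cyclodextrin, pH 10.0 with KOH. Total phase II formalin-induced flinches were counted. Morphine sulfate 2 mg/kg SC served as control. Unbound plasma levels were measured and compared with the rat NaV1.7 IC50.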

[4] = Ratio of unbound plasma concentration in C57BL/6 mouse model of formalin-induced nociception behavior at 60 mg/kg, po to IC50 for mouse Nav1.7 by whole cell voltage clamp method
Procedure, shortened: (§2)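 The formalin arm received 2% formalin subcutaneously into the dorsal hind paw, and total phase II licking and lifting was scored. The pruritus arm was dosed 120 min before histamine (8.15mM, intradermal, nape of neck), and scratch bouts were counted over 0-30 min. Unbound plasma concentration was determined at each dose.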

[5] = AUC (infinity) in rat at 0.5 mg/kg, iv by LC-MS/MS method; assay type: ADME, organism-based; set-up: dose 0.5 mg/kg, time infinity, route intravenous; details: in vivo
Procedure, shortened: (§3)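 Male rats got 0.5 mg/kg IV as a DMSO solution. Unbound clearance was taken as rat clearance divided by the unbound fraction from equilibrium dialysis.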

[6] = Clearance in pooled human liver microsomes at 1 uM in presence of NADPH by LC-MS/MS method; assay type: ADME, microsome; details: read-out: CLH
[7] = Ratio of unbound plasma concentration in C57BL/6 mouse model of formalin-induced nociception behavior at 30 mg/kg, po to IC50 for mouse Nav1.7 by whole cell voltage clamp method
Procedure, shortened: (§4)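 Male C57BL/6 mice got 30, 60 or 100 mg/kg PO in 30% (w/v) hydroxypropyl β-cyclodextrin in water, pH 10.0 with KOH. Formalin (2%) was injected subcutaneously into the dorsal hind paw, and total phase II paw licking and lifting were scored. Morphine sulfate 3 mg/kg SC served as control. Unbound plasma concentration was divided by the mouse NaV1.7 IC50.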

Plasma [8] = experiment: Unbound plasma concentration in C57BL/6 mouse model of histamine-induced pruritus at 30 mg/kg, po; assay type: ADME, organism-based; details: in vivo; procedure, shortened: as §2
[9] = Protein binding in mouse plasma at 5 uM by ultracentrifugation and LC-MS/MS method; assay type: ADME, cell-free; details: read-out: PPB (converted)
Plasma [10] = experiment: Plasma concentration in Sprague-Dawley rat model of formalin-induced nociception behavior at 100 mg/kg, po; assay type: ADME, organism-based; details: in vivo; procedure, shortened: as §1
Plasma [11] = experiment: Plasma concentration in C57BL/6 mouse model of formalin-induced nociception behavior at 60 mg/kg, po; assay type: ADME, organism-based; details: in vivo; procedure, shortened: as §4
Plasma [12] = experiment: Plasma concentration in Sprague-Dawley rat model of formalin-induced nociception behavior at 30 mg/kg, po; assay type: ADME, organism-based; details: in vivo; procedure, shortened: as §1
[13] = Protein binding in rat plasma at 5 uM by ultracentrifugation and LC-MS/MS method; assay type: ADME, cell-free; details: read-out: PPB (converted)
Plasma [14] = experiment: Unbound plasma concentration in C57BL/6 mouse model of histamine-induced pruritus at 100 mg/kg, po; assay type: ADME, organism-based; details: in vivo; procedure, shortened: as §2
Plasma [15] = experiment: Unbound plasma concentration in Sprague-Dawley rat model of formalin-induced nociception behavior at 100 mg/kg, po; assay type: ADME, organism-based; details: in vivo
Procedure, shortened: (§5)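 Total phase II formalin-induced flinches were scored. Unbound plasma concentration was determined at each dose and related to the rat NaV1.7 IC50.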

Rattus norvegicus [16] = experiment: Unbound clearance in rat at 0.5 mg/kg, iv by LC-MS/MS method; assay type: ADME, organism-based; details: in vivo
Procedure, shortened: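 Male rats given 0.5 mg/kg intravenously as a solution in DMSO. Unbound clearance was calculated as rat clearance divided by unbound fraction, with unbound fraction determined by equilibrium dialysis.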

Plasma [17] = experiment: Plasma concentration in C57BL/6 mouse model of histamine-induced pruritus at 60 mg/kg, po; assay type: ADME, organism-based; details: in vivo
Procedure, shortened: (§6)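 Male C57BL/6 mice got 30, 60 or 100 mg/kg PO in 30% hydroxypropyl β-cyclodextrin, pH 10.0, 120 min before the test. Histamine (8.15mM) was given intradermally to the nape of the neck just before testing, and scratch bouts were counted over 0–30 min. Diphenhydramine 30 mg/kg PO in water, 90 min before, served as control. Unbound plasma concentrations were measured.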

Mus musculus [18] = experiment: Analgesic activity in C57BL/6 mouse model of formalin-induced nociception behavior assessed as reduction in formalin-evoked paw lifting/licking at 100 mg/kg, po; assay type: functional; procedure, shortened: as §4
[19] = biological target: Sodium channel protein type 10 subunit alpha (Rattus norvegicus, UniProt Q62968); experiment: Inhibition of NaV1.8 in rat DRG neurons assessed as reduction in tetrodotoxin-resistant sodium channel currents at holding potential of -140 mV by manual patch clamp electrophysiology assay
Mus musculus [20] = experiment: Analgesic activity in C57BL/6 mouse model of formalin-induced nociception behavior assessed as reduction in formalin-evoked paw lifting/licking at 30 to 100 mg/kg, po; assay type: functional, organism-based; procedure, shortened: as §4
[21] = Apparent permeability in MDCK vector control cells at 5 uM; details: dog
Rattus norvegicus [22] = experiment: Analgesic activity in Sprague-Dawley rat model of formalin-induced nociception behavior assessed as reduction in formalin-evoked paw flinching at 30 mg/kg, po; assay type: functional; procedure, shortened: as §1
Plasma [23] = experiment: Unbound plasma concentration in Sprague-Dawley rat model of formalin-induced nociception behavior at 10 mg/kg, po; assay type: ADME, organism-based; details: in vivo; procedure, shortened: as §5
Mus musculus [24] = experiment: Anti-pruritic activity in C57BL/6 mouse model of histamine-induced pruritus assessed as reduction in histamine-induced scratching at 60 mg/kg, po dosed 120 mins before test; assay type: functional; procedure, shortened: as §6
[25] = Ratio of unbound plasma concentration in Sprague-Dawley rat model of formalin-induced nociception behavior at 100 mg/kg, po to IC50 for rat Nav1.7 by whole cell voltage clamp method; procedure, shortened: as §5
[26] = Clearance in rat at 0.5 mg/kg, iv by LC-MS/MS method; assay type: ADME, organism-based; details: in vivo; procedure, shortened: as §3
[27] = Ratio of unbound plasma concentration in C57BL/6 mouse model of histamine-induced pruritus at 100 mg/kg, po to IC50 for mouse Nav1.7 by whole cell voltage clamp method; procedure, shortened: as §2
Plasma [28] = experiment: Plasma concentration in C57BL/6 mouse model of formalin-induced nociception behavior at 30 mg/kg, po; assay type: ADME, organism-based; details: in vivo; procedure, shortened: as §4
Plasma [29] = experiment: Plasma concentration in C57BL/6 mouse model of histamine-induced pruritus at 100 mg/kg, po; assay type: ADME, organism-based; details: in vivo; procedure, shortened: as §6
[30] = Tmax in mouse at 30 mg/kg, po by LC-MS/MS method; assay type: ADME, organism-based; details: in vivo
[31] = Cmax in rat at 10 mg/kg, po by LC-MS/MS method; assay type: ADME, organism-based; set-up: dose 10 mg/kg, route oral; details: in vivo
Mus musculus [32] = experiment: Analgesic activity in C57BL/6 mouse model of formalin-induced nociception behavior assessed as reduction in formalin-evoked paw lifting/licking at 60 mg/kg, po; assay type: functional; procedure, shortened: as §4

Chain of Sodium channel protein type 9 subunit alpha (Q62205 whole entry): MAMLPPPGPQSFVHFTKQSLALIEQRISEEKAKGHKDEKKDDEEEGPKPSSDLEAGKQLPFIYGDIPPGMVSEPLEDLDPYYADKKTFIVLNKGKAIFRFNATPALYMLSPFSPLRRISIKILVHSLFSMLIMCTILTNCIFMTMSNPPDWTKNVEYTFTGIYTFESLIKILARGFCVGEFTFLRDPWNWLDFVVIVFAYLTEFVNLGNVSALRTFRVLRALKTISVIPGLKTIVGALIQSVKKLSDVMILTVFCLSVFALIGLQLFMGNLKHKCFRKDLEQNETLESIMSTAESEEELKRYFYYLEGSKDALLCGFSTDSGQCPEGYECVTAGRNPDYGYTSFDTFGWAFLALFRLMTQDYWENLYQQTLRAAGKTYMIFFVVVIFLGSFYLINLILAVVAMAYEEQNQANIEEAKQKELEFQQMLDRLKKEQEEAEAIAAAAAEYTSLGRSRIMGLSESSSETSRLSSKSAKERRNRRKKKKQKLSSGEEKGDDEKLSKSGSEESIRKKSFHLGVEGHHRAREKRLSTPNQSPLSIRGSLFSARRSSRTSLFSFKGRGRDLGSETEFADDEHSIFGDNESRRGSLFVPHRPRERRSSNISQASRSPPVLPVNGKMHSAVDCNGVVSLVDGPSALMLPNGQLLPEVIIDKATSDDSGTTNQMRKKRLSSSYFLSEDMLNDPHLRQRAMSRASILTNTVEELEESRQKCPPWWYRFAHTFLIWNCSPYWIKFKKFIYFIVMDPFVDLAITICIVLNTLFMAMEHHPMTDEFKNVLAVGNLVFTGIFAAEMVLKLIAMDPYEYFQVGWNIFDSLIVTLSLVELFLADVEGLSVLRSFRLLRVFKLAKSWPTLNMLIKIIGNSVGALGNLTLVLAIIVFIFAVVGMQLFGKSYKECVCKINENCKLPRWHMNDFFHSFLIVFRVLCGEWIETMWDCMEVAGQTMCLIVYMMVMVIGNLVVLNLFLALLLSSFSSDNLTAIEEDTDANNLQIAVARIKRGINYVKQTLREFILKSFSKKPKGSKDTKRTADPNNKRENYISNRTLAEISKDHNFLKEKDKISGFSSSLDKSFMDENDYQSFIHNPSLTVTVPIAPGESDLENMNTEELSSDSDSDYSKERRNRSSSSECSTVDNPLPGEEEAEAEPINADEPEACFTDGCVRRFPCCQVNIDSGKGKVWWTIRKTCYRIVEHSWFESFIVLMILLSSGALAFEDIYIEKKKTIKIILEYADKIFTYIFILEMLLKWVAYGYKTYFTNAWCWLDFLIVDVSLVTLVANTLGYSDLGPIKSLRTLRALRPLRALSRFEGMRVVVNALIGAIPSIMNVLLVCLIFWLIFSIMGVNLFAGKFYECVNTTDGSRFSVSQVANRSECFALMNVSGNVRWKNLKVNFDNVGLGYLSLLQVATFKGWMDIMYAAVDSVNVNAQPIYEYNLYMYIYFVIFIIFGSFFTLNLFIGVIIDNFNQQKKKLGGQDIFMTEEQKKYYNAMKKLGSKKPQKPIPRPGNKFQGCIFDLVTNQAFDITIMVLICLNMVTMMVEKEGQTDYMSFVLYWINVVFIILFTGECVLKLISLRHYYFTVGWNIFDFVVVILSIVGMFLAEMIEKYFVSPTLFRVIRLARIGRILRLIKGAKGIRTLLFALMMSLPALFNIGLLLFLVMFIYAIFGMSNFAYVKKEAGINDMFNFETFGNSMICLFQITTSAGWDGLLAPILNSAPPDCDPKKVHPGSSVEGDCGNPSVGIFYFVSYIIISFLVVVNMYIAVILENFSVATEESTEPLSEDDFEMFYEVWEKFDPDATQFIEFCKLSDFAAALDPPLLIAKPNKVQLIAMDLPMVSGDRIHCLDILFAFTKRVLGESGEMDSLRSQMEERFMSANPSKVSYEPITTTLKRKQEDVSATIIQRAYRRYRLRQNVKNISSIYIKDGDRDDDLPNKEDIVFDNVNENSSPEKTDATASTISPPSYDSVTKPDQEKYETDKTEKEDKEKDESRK
Chain of Sodium channel protein type 10 subunit alpha (Q62968 whole entry): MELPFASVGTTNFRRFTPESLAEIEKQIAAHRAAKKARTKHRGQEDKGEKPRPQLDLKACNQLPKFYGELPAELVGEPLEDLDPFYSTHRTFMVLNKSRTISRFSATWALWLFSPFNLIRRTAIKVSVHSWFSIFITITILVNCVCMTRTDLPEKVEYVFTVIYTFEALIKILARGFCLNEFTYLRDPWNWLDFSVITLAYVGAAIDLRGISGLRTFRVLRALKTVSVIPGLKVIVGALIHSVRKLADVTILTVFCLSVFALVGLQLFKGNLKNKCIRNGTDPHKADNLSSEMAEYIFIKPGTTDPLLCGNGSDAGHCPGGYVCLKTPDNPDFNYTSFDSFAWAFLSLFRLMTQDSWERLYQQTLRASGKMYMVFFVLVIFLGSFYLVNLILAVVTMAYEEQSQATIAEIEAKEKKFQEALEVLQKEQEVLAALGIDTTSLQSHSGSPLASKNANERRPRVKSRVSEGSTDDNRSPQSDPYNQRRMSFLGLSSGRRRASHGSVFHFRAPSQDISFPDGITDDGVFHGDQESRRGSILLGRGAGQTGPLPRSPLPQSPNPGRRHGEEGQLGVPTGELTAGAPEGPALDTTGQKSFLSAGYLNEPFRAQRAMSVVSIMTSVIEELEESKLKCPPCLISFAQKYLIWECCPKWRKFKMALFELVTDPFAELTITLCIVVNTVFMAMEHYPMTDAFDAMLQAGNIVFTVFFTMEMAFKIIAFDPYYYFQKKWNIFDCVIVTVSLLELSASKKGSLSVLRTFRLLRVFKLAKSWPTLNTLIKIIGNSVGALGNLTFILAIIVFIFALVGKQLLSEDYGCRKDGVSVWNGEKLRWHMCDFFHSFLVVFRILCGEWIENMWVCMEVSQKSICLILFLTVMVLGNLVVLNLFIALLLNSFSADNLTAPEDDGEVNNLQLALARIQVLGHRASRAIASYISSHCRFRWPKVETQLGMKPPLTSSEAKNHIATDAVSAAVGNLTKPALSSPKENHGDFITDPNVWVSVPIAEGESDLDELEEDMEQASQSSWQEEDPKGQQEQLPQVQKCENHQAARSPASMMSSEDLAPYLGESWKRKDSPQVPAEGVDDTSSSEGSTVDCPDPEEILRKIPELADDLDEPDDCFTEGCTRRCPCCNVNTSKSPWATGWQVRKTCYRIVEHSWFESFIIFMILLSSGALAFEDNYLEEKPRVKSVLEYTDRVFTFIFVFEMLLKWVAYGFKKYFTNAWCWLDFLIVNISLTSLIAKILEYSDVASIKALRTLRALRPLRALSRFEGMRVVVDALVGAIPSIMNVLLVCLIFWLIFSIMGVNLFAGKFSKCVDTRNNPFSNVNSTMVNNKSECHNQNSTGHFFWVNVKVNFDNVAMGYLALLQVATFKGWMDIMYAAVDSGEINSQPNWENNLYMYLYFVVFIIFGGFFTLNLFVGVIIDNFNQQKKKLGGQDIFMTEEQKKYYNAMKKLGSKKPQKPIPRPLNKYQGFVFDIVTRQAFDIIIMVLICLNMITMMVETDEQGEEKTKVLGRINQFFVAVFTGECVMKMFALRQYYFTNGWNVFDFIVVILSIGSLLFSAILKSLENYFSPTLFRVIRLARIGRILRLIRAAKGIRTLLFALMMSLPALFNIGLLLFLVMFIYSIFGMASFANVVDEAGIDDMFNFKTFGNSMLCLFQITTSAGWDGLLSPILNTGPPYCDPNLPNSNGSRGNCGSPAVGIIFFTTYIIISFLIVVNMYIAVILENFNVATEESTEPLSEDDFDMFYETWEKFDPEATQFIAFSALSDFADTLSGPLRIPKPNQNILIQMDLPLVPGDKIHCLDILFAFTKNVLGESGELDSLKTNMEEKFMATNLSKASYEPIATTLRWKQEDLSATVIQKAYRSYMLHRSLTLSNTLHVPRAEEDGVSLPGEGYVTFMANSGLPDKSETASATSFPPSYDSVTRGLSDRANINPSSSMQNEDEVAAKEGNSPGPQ
Chain of Histamine H2 receptor (Homo sapiens) (P25021 whole entry): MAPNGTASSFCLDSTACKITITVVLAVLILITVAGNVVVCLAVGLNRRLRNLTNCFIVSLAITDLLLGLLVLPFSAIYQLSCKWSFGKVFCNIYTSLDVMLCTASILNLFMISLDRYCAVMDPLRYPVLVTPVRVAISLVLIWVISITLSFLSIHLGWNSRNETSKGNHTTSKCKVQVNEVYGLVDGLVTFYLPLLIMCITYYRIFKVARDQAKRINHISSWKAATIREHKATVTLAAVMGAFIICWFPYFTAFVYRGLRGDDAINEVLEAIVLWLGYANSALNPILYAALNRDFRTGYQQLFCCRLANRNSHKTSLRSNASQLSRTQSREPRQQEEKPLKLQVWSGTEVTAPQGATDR

In the case of `N#Cc1cc(C(F)(F)F)ccc1N1CCOc2cc(S(=O)(=O)Nc3nccs3)c(F)cc21`, the IC50 [1] is reported as 60 nM, the inhibition [2] is reported as “inactive” and the concentration (Plasma [3]) is reported as 1.7 µM. It also gave a Ratio [4] of 10, an AUC(0-inf) [5] of 1.8 µM·h and a microsomal CLint at 1 µM [6] of less than 14 µL/min/mg. The Ratio [7] was 5, the “Cp(f)” value (Plasma [8]) was 0.37 µM and the fraction unbound at 5 µM [9] was 0.006. The concentration (Plasma [10]) was 11 µM, the concentration (Plasma [11]) was 100 µM and the concentration (Plasma [12]) was 4.2 µM. The fraction unbound at 5 µM [13] was 0.015, the “Cp(f)” value (Plasma [14]) was 0.68 µM and the “Cp(f)” value (Plasma [15]) was 0.18 µM. It also gave a CL free (Rattus norvegicus [16]) of 650 mL/min/kg, a concentration (Plasma [17]) of 109 µM and an MPE (Mus musculus [18]) of 77%. For the same molecule, the IC50 [19] was greater than 30000 nM, the inhibition (Mus musculus [20]) was “Dose-dependent effect” and the Papp at 5 µM [21] was 19 ×10⁻⁶ cm/s. The MPE (Rattus norvegicus [22]) was 39%, the “Cp(f)” value (Plasma [23]) was 0.027 µM and the MPE (Mus musculus [24]) was 71%. For the same molecule, the Ratio [25] was 3.6, the clearance [26] was 10 mL/min/kg and the Ratio [27] was 11. The concentration (Plasma [28]) was 51 µM, the concentration (Plasma [29]) was 113 µM and the Tmax [30] was 2 h. The Cmax [31] was 0.95 to 0.99 µM and the MPE (Mus musculus [32]) was 45%.

— ChEMBL document CHEMBL4052683, “The discovery of benzoxazine sulfonamide inhibitors of NaV1.7: Tools that bridge efficacy and target engagement” (Bioorg Med Chem Lett, 2017)
